Data published in ChEMBL document CHEMBL3734686, “Synthesis, Photophysical Properties, and Biological Evaluation of trans-Bisthioglycosylated Tetrakis(fluorophenyl)chlorin for Photodynamic Therapy” (J Med Chem, 2015).

Experiments:
Stomach = assay: Drug uptake in BALB/c mouse stomach implanted with mouse 4T1 cells assessed per gram of tissue at 0.18 mg/kg, ip after 24 hrs by HPLC-based fluorescence analysis; type: ADME, organism-based; conditions: in vivo
In short: (§1)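 Female BALB/c mice with 4T1 cells (1 × 10^6 in HBSS) implanted in left rear thigh; single i.p. dose, 7 in ethanol/PEG400/H2O (2/3/5) with 0.1% DMSO, mono-L-aspartyl chlorin e6 in saline; kept dark until sacrifice. Tissues washed, frozen, homogenized in CH3OH/DMSO/H2O (32/8/1), centrifuged 2300×g; supernatant analysed by HPLC with fluorescence detection; three animals per time point.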

Spleen = assay: Drug uptake in BALB/c mouse spleen implanted with mouse 4T1 cells assessed per gram of tissue at 0.18 mg/kg, ip after 24 hrs by HPLC-based fluorescence analysis; type: ADME, organism-based; conditions: in vivo; in short: as §1
[1] = Drug uptake in BALB/c mouse large intestine implanted with mouse 4T1 cells assessed per gram of tissue at 0.18 mg/kg, ip after 72 hrs by HPLC-based fluorescence analysis; type: ADME, organism-based; conditions: in vivo
In short: (§2)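 Female BALB/c mice bearing 4T1 thigh tumours received an i.p. dose in ethanol/PEG400/H2O (2/3/5) with 0.1% DMSO, or in saline, and were kept dark until killed. Tissues were weighed (100 mg), homogenised in CH3OH/DMSO/H2O (32/8/1) and centrifuged twice at 2300×g at 4°C. Supernatants were analysed by HPLC with fluorescence detection (λex 404/λem 654 nm or λex 400/λem 666 nm). n = 3 per time point.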

Urinary bladder = assay: Drug uptake in BALB/c mouse bladder implanted with mouse 4T1 cells assessed per gram of tissue at 0.18 mg/kg, ip after 6 hrs by HPLC-based fluorescence analysis; type: ADME, organism-based; conditions: in vivo; in short: as §2
[2] = Drug uptake in mitochondria of human Hela cells at 0.5 uM preincubated for 24 hrs followed by MitoTracker Green FM addition for 30 mins by CSLM analysis; type: ADME; conditions: 0.5 h
In short: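 HeLa cells (1 × 10^4) plated 24 h, incubated 24 h with 0.5 µM final photosensitizer (1% DMSO), washed, stained 30 min with 250 nM MitoTracker Green FM in HBSS at 37°C, fixed in 4% paraformaldehyde. Confocal imaging: red λex 488/λem 650 nm; green λex 488/λem 505–530 nm.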

CN1CC2C3=N/C(=C(/c4c(F)c(F)c(S[C@@H]5O[C@H](CO)[C@@H](O)[C@H](O)[C@H]5O)c(F)c4F)C4=N/C(=C(/c5c(F)c(F)c(F)c(F)c5F)c5ccc([nH]5)/C(c5c(F)c(F)c(S[C@@H]6O[C@H](CO)[C@@H](O)[C@H](O)[C@H]6O)c(F)c5F)=C5/C=CC(=N5)C3c3c(F)c(F)c(F)c(F)c3F)C=C4)C2C1 (stereo not given in full) gave a Drug uptake (Stomach) of 31 ng/g, a Drug uptake (Spleen) of 58 ng and a Drug uptake [1] of 7 ng/g. For the same molecule, the Drug uptake (Urinary bladder) was 90 ng/g and the Drug uptake [2] was “Active”.
